Assay outcomes as filed in PubChem.
Compounds with a hit are over-represented: about 3.5% of the library has one in this group of screens.
RGS4 act: RGS4 potentiators or activators, primary screen, cell-based, HEK293 M3R inducible RGS4, calcium flux; 0.92% of 310,000 active; B-score at 10 µM; carbachol calcium flux Fluo4; hits give low values;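 active means B-score of the integrated calcium signal more than 4 SD below the library mean, with starting fluorescence not abnormally high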;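 further: negative B-score means reduced calcium response which marks RGS4 activation or potentiation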
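System – HEK293 FlpIn-TREx cells, stable M3R, doxycycline-inducible RGS4 · Reagent – ECmax carbachol challenge · Times – compound preincubation 20 min at room temperature before agonist · Technique – Fluo4 fluorescence kinetic imaging of calcium · Measure – B score of integrated Fluo4 ratio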
RGS4 inh: RGS4 inhibitors, primary screen, cell-based, HEK293 M3R inducible RGS4, calcium flux. Regulator of G-protein signaling 4 (Homo sapiens), P49798. Fluo-4 calcium flux; hits give high values; triggered by carbachol at its EC20. B-score at 10 µM. 0.45% of 310,000 active;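 active means B-score, a plate-corrected calcium signal, over three deviations above library mean, with baseline fluorescence within five deviations of library mean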;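 further: RGS4 expression induced by doxycycline in cells with stable M3 receptor; B-score is computed from the integrated fluorescence ratio over baseline after carbachol; higher B-score means a larger calcium signal and so more RGS4 inhibition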
Target sequence (P49798 whole entry, looked up): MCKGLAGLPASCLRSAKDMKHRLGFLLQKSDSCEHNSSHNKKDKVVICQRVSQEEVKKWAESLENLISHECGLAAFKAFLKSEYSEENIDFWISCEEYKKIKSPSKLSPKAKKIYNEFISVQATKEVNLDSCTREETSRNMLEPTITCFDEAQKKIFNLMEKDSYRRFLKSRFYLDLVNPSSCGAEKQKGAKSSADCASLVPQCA
MrgX1 antagonist: antagonists of human MrgX1 receptor, primary screen, HEK293 cells, Fluo-4 calcium flux; BAM8-22 antagonism; hits give low values; B-score at 10 µM; 1.3% of 310,000 active; AID 588676, 2011;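 active means calcium-response B-score plate-corrected more than 3 library SD below zero, starting fluorescence within 5 deviations, no agonist response on first addition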;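 further: peak minus trough fluorescence over baseline after final BAM8-22 challenge near maximal dose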
Target sequence (Q96LB2 whole entry, looked up): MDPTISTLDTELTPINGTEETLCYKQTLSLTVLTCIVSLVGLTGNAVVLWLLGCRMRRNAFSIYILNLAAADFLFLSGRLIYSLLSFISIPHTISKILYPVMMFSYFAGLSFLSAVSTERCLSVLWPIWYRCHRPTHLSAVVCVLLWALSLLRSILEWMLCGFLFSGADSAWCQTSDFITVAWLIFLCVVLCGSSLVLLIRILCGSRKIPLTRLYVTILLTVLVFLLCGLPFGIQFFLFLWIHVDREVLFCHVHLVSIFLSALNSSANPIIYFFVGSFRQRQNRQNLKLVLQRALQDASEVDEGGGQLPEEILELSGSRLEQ
MrgX1 ag: agonists of human MrgX1 receptor, primary screen, HEK293 cells, Fluo-4 calcium flux. Fluo-4 calcium fluorescence, agonist mode; hits give high values. B-score at 10 µM. 0.44% of 310,000 active. AID 588627, 2011;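 active means calcium response B-score plate-corrected fluorescence ratio at least 3 library SD, with starting fluorescence B-score inside 5 SD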
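System – MrgX1-expressing HEK293 cells · Incubation – cells plated overnight, dye loaded 0.5 h 37 °C, 0.5 h room temperature · Technique – kinetic Fluo-4 NW fluorescence of intracellular calcium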
MrgX1 PAM: positive allosteric modulators of MrgX1, primary screen, HEK293 cells, Fluo-4 calcium flux; Mas-related G-protein coupled receptor member X1 (Homo sapiens), Q96LB2; FDSS; hits give high values; B-score at 10 µM; 0.63% of 310,000 active;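 active means plate-corrected calcium response at least 3 library SD above typical, normal starting fluorescence, not activating the receptor alone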;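 further: compound read alongside a low EC10 to EC30 dose of BAM8-22 agonist; peak minus trough fluorescence over baseline measured at the second addition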
MrgX1 ant reconf: MrgX1 receptor antagonists, duplicate retest, confirmation, HEK293 cells, Fluo-4 calcium flux | BAM8-22 calcium flux; hits give low values | shares compounds with MrgX1 antagonist | 19% of 2,300 active | AID 602420, 2012 | remaining BAM8-22 calcium response % of control (hits give low values), % at 10 µM;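 active means remaining agonist calcium response no higher than 100% minus 3 SD of agonist-only control wells, with starting fluorescence near control levels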;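 further: agonist BAM8-22 given at a near maximal EC90 to ECmax level; peak minus minimum fluorescence divided by baseline after agonist addition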
HEK293 Ca flux: nonspecific calcium signal in parental HEK293, confirmation, counter-screen for MrgX1 antagonist project, parental HEK293 cells, Fluo-4 calcium flux. shares compounds with MrgX1 antagonist. Fluo-4 calcium fluorescence, FDSS. fluorescence ratio F(max-min)/F0 at 10 µM. AID 624111, 2012. 2% of 4,000 active;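 active means duplicate-averaged calcium fluorescence ratio at least three times the standard deviation of buffer wells, a nonspecific response in parental cells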
HEK293 Ca counter: calcium response in parental HEK293 cells, primary screen, counter-screen for MrgX1 allosteric activator project, cell-based, Fluo-4 calcium flux, duplicate. fluorescence ratio F(max-min)/F0 at 10 µM. Fluo-4 fluorescence ratio; hits give high values. 0.4% of 4,000 active. AID 624114, 2012. shares compounds with MrgX1 antagonist;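 active means calcium fluorescence ratio, averaged over duplicates, at least 3 SD of the buffer-well ratio, meaning a nonspecific response in receptor-free cells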;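 further: untransfected parental HEK293 lacking MrgX1 used as counterscreen for MrgX1 allosteric activators; fluorescence change taken during the second addition on a kinetic imager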
HEK293 Ca cntr2: calcium response in parental HEK293 cells, primary screen, counter-screen for MrgX1 agonist project, cell-based, Fluo-4 calcium flux, duplicate, agonist mode. shares compounds with MrgX1 antagonist. Fluo-4 calcium fluorescence (FDSS); hits give high values. fluorescence ratio F(max-min)/F0 at 10 µM. 8.7% of 4,000 active. AID 624115, 2012;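 active means calcium fluorescence ratio at least three times the spread of buffer wells, meaning a non-specific response in parental cells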
The depositor's hits bear a star; i = inactive; x = not tested or not shown.

SMILES	RGS4 act	RGS4 inh	MrgX1 antagonist	MrgX1 ag	MrgX1 PAM	MrgX1 ant reconf	HEK293 Ca flux	HEK293 Ca counter	HEK293 Ca cntr2
Cc1nn2c3c(cnc2c1-c1ccccc1)C(=O)CC(c1ccccc1)C3 (stereo not given)	i	i	-4.97*	i	i	i	i	i	i
COCCNC(=S)N(CCc1c(C)[nH]c2ccc(F)cc12)Cc1ccco1	i	i	i	i	i	x	x	x	x
Cc1cc(NC(=O)C(C)SCC(=O)Nc2ccccc2N2CCCC2)no1 (stereo not given)	i	i	-11.4*	i	i	75.6%*	i	i	i
COc1cc(OC)cc(C(=O)NC2CC3CCC(C2)N3Cc2ccco2)c1 (stereo not given)	i	i	x	x	x	x	x	x	x
Cc1ccccc1NC(=O)Cc1nc(CCl)cs1	i	i	-5.37*	i	i	i	i	i	i
CC(C)c1ccc(NC2CCCN(C(=O)c3cnsn3)C2)cc1 (stereo not given)	i	i	-6.78*	i	i	i	i	i	i
O=C(CCSc1ccccc1)NC(=O)COC(=O)C1CCCCC1	i	i	-4.59*	i	i	i	i	i	i
O=C(CSc1nnc(Cc2ccc3c(c2)OCO3)n1C1CCCCC1)NC1CCCC1	i	i	i	i	i	x	x	x	x
Cc1cccc(N2CCN(C(=O)c3ccc(N4CCCC4=O)cc3)CC2C)c1 (stereo not given)	i	i	-4.89*	i	i	i	i	i	i
COc1ccc(C(=O)NNC(=O)Cc2ccc(Cl)cc2)cc1	i	i	i	i	i	x	x	x	x
Cc1ccc(CC(=O)NCc2ccc(F)cc2)cc1	i	i	-5.03*	i	i	i	i	i	i
O=C(c1ccccc1C(=O)N(c1ccccc1)c1ccccc1)N1CCCCC1	i	i	i	i	i	x	x	x	x
O=C(NCc1ccon1)C1CCC(=O)N(CCc2cccc(F)c2)C1 (stereo not given)	i	i	x	x	x	x	x	x	x
Nc1nnnn1/N=C/c1ccccc1OCc1ccc(Cl)cc1Cl	i	i	-4.76*	i	i	i	i	i	i
O=C(COc1cc(Cl)ccc1Cl)Nc1nnc(C2CC2)s1	i	i	-4.56*	i	i	i	i	i	i
COc1cc(O)c2c(c1)OC(C)(C)CC2=O	i	i	-10.4*	i	i	i	i	i	i
CCN1CCN(c2nc3c(c(=O)[nH]c(=O)n3C)n2CCSc2nc3ccccc3s2)CC1	i	i	-6.31*	i	i	i	i	i	i
Clc1c(Cl)c(Cl)c2n[nH]nc2c1Cl	i	i	-6.97*	i	i	i	i	i	i
Cc1ccc(N(CC(=O)N2CCN(C3CCCCC3)CC2)S(=O)(=O)c2cccnc2)cc1	x	x	-8.76*	i	i	i	i	i	i
Cc1c(C(=O)Nc2ccc3c(c2)OCO3)sc2ncn(CC(=O)N3CC(C)CC(C)C3)c(=O)c12 (stereo not given)	i	i	-6.48*	i	i	83.3%*	i	i	i
Cn1c(=O)n(Cc2ccc(Br)cc2)c2ccccc21	i	i	-9.34*	i	i	i	i	i	i
O=C(CCNS(=O)(=O)c1ccc(Br)cc1)N1CCN(c2ccccc2O)CC1	i	i	i	i	i	x	x	x	x
CC(=O)Nc1ccc2c(c1)c1ccccc1n2C(C)=O	i	i	i	i	i	x	x	x	x
O=[N+]([O-])c1ccc(N2N=C(c3ccccc3)CC2c2ccccc2O)cc1 (stereo not given)	-9.35*	i	-16*	i	i	i	0.562*	i	i
COc1ccc(NC(=O)c2sc3nc(C)nc(N4CCN(c5ccccn5)CC4)c3c2C)cc1Cl	i	i	i	i	i	x	x	x	x
SMILES	RGS4 act	RGS4 inh	MrgX1 antagonist	MrgX1 ag	MrgX1 PAM	MrgX1 ant reconf	HEK293 Ca flux	HEK293 Ca counter	HEK293 Ca cntr2
CC1(C)Cc2ccccc2-c2nc(NCCCO)[nH]c(=O)c21	i	i	i	i	i	x	x	x	x
Cc1cc(/C=N/N2CCN(C)CC2)c(C)n1-c1ccc(Cl)cc1	i	i	i	i	i	x	x	x	x
CC(C)(C)N1CC(C(=O)Nc2ccc(S(=O)(=O)N3CCCCC3)cc2)CC1=O (stereo not given)	i	i	i	i	i	x	x	x	x
CCN(CC)c1ccc(C=Nc2ccc(N(C)C)cc2)c(O)c1	i	i	-4.64*	i	i	66.3%*	i	i	i
CCC(C)Sc1nc2c(cnn2-c2ccccc2)c(=O)[nH]1 (stereo not given)	i	i	-4.94*	i	i	i	i	i	i
O=C(/C(=C(\[O-])c1ccccc1)[n+]1ccc2ccccc2c1)c1ccccc1	i	i	i	i	i	x	x	x	x
Cc1ccc(C(C(=O)NC2CCCC2)N(Cc2ccc(F)cc2)C(=O)c2csnn2)o1 (stereo not given)	i	i	-4.57*	i	i	i	i	i	i
Cc1noc(C)c1S(=O)(=O)N(CC(=O)NC(C)c1ccccc1)c1ccc(C(C)C)cc1 (stereo not given)	i	i	i	i	i	x	x	x	x
O=C(O)c1ccc(Cl)c(S(=O)(=O)N2CCCC2)c1	i	i	i	i	i	x	x	x	x
CCc1cccc(C)c1NC(=S)NCc1ccc2[nH]c(C)cc2c1	i	i	-9.1*	i	i	i	i	i	i
CCCc1ncc(CN2CCCC(C(=O)Nc3ccc(-c4cccc(OC)c4)cc3)C2)cn1 (stereo not given)	i	i	i	i	i	x	x	x	x
O=C(NCCc1ccccc1)Nc1cccc(Cl)c1	i	i	-7.01*	i	i	i	i	i	i
COc1ccc(CCN(C)C(=O)CSc2nc3ncc(Cl)cc3[nH]2)cc1OC	i	i	i	i	i	x	x	x	x
